Laboratory results taken from BindingDB's records for doi:10.1016/j.ejmech.2021.113333 (Fudan University, 2021).

Target: T1, Signal transducer and activator of transcription 1-alpha/beta (Homo sapiens, UniProt P42224)
T1 sequence (P42224 whole entry): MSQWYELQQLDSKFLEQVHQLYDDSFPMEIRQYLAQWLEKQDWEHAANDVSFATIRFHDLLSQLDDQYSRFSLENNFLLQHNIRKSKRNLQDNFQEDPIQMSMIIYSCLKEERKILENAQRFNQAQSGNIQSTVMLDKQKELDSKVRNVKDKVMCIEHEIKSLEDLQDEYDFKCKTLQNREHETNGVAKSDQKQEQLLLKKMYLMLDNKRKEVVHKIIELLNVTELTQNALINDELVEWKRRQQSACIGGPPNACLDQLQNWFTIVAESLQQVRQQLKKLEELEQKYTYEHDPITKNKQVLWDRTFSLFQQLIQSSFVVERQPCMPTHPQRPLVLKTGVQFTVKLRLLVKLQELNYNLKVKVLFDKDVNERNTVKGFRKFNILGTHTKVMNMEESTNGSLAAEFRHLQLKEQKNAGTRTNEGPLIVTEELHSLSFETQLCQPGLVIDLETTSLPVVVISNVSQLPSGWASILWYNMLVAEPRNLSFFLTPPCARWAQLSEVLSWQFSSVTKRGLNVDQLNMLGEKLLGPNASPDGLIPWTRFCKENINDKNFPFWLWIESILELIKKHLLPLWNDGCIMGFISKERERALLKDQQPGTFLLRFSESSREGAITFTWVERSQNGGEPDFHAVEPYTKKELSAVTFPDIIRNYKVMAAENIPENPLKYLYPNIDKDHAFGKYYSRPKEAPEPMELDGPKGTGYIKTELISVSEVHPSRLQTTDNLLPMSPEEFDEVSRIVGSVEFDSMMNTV
Test: Inhibition of IFN-gamma-induced STAT1 transcriptional activity in human HepG2 cells by luciferase reporter gene assay
Outline: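 STAT1-dependent luciferase reporter assay in HepG2 cells with IFN-γ stimulation; mean ± SD of at least three independent experiments.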

| IC50 | Structure (SMILES) |
| --- | --- |
| 350 nM | CCCC(C)Oc1ccc(C(=O)Nc2ccc3nc(SCC(=O)N[C@@H](C)c4ccccc4)sc3c2)c(OC)c1C (some centres not stated) |
| 320 nM | CCCC(C)Oc1ccc(C(=O)Nc2ccc3nc(SCC(=O)N[C@@H](C)c4ccc(OC)cc4)sc3c2)c(OC)c1C (some centres not stated) |
